Legend:
[1] = Plasma protein binding in rat at 20 uM after 1 hr by HPLC analysis; type: ADME, cell-free; details: read-out: PPB (converted)
Procedure, shortened: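 20 μM compound in rat plasma, 37 °C for 1 h. Free fraction separated by 30 kDa MWCO centrifugal ultrafiltration and quantified by HPLC with fluorescence detection against external calibration standards.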

[2] = Drug excretion in Sprague-Dawley rat urine after 6 hrs; type: ADME
Procedure, shortened: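 Test agent (1 mL, 2 mM in PBS) given by tail vein to conscious restrained rats in metabolic cages, urine collected at 2, 4 and 6 h with cage washes; or to rats anesthetized with Inactin 100 mg/kg ip, tracheotomized, kept on 37 °C pad, with bladder urine drawn at 6 h. Urine level by HPLC with fluorescence detection against external standards; %ID from mass balance; mean ± SEM, n=3-6.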

[3] = Stability of the compound assessed as drug degradation by HPLC analysis; type: physicochemical
[4] = Terminal half life in Sprague-Dawley rat plasma […]; type: ADME, organism-based; details: read-out: beta t1/2
Procedure, shortened: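 Male Sprague Dawley rats (330-380 g), Inactin ip, tracheotomized, with femoral vein dosing and femoral artery sampling catheters. Dose was 1 mL of 2 mM agent; about 200 μL blood taken at 0-120 min (10 points). Plasma measured by HPLC with fluorescence detection against external standards. Terminal-phase half-life from two-compartment modeling; mean ± SEM, n=4-8.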

Rattus norvegicus = assay: Plasma clearance in Sprague-Dawley rat in presence of 70 mg/kg probenecid administered 10 mins prior to compound treatment; details: in vivo
Mus musculus = species: Mus musculus; assay: Drug uptake in mouse bladder at 300 uL after 60 mins by real-time fluorescence analysis; details: in vivo, 1 h

Structure (SMILES)	fraction unbound at 1 h, 20 µM [1]	urinary excretion (% of injected dose) at 6 h [2] [% ID]	Stability [3]	half-life [4] [min]	CL (Rattus norvegicus)	Drug uptake (Mus musculus)
Nc1nc(C(=O)NCCO)c(N)nc1C(=O)NCCO	0.88					
NC(=O)c1nc(NC[C@H](O)CO)c(C(N)=O)nc1NC[C@H](O)CO	0.85	25				
O=C(NCC(O)CO)c1nc(NC[C@H](O)CO)c(C(=O)NCC(O)CO)nc1NC[C@H](O)CO (stereo not given in full)	0.94	88	Stable	19	Active	Active
O=C(NCC(O)CO)c1nc(NC[C@@H](O)CO)c(C(=O)NCC(O)CO)nc1NC[C@@H](O)CO (stereo not given in full)	0.96	87				
CNC(=O)c1c(I)c(NC(C)=O)c(I)c(C(=O)O)c1I [IOTHALAMIC ACID]	0.9	80		32	Active	

Now from value to compound:

fraction unbound at 1 h, 20 µM [1]	urinary excretion (% of injected dose) at 6 h [2] [% ID]	Stability [3]	half-life [4] [min]	CL (Rattus norvegicus)	Drug uptake (Mus musculus)	Structure (SMILES)
0.98	61					Nc1nc(C(=O)NCC(O)CO)c(N)nc1C(=O)NCC(O)CO (stereo not given)
1	82	Stable	36	Not Active		Nc1nc(C(=O)N[C@@H](CO)C(=O)O)c(N)nc1C(=O)N[C@@H](CO)C(=O)O
1	61					Nc1nc(C(=O)N[C@H](CC(=O)O)C(=O)O)c(N)nc1C(=O)N[C@H](CC(=O)O)C(=O)O
0.26						CCCNc1nc(C(=O)N[C@H](CO)C(=O)O)c(NCCC)nc1C(=O)N[C@H](CO)C(=O)O
1	85	Stable	20	Active		O=C(N[C@H](CO)C(=O)O)c1nc(NC[C@H](O)CO)c(C(=O)N[C@H](CO)C(=O)O)nc1NC[C@H](O)CO
1	90	Stable	29	Active		Nc1nc(C(=O)N[C@H](CO)C(=O)O)c(N)nc1C(=O)N[C@H](CO)C(=O)O [RELMAPIRAZIN]

Source: ChEMBL document CHEMBL1949589, “Hydrophilic pyrazine dyes as exogenous fluorescent tracer agents for real-time point-of-care measurement of glomerular filtration rate” (J Med Chem, 2011)
